Calls of active or inactive are those of the source. The rule behind the calls is not given here.
What was measured:
[1] = system: HeLa; assay: Antiproliferative activity against human HeLa cells; type: functional, cell-based
[2] = system: Chorioallantoic membrane; assay: Antiangiogenic activity in fertile leghorn chicken egg Chorioallantoic membrane assessed as inhibition of human VEGF-165/bFGF-induced angiogenesis after 48 hrs by CAM assay; type: functional, tissue-based; settings: Gallus gallus
[3] = molecular target: Platelet-derived growth factor receptor beta (Homo sapiens, UniProt P09619); assay: Inhibition of PDGFRbeta in human SH-SY5Y cells by phosphotyrosine ELISA assay; type: cell-based
[4] = system: SK-OV-3; assay: Antiproliferative activity against human SKOV3 cells; type: functional, cell-based
[5] = molecular target: Vascular endothelial growth factor receptor 2 (Homo sapiens, UniProt P35968); type: cell-based, U-251
[6] = system: SK-OV-3; assay: Antiproliferative activity against human SKOV3 cells expressing MDR1/M-6-6; type: functional, cell-based
[7] = system: HeLa; assay: Antiproliferative activity against human HeLa cells expressing beta3-tubulin; type: functional, cell-based
[8] = molecular target: Epidermal growth factor receptor (Homo sapiens, UniProt P00533); type: cell-based, A-431
[9] = system: MDA-MB-435; assay: Antiproliferative activity against human MDA-MB-435 cells; type: functional, cell-based
[10] = Growth inhibition of human MOLT4 cells by SRB assay; type: functional; settings: MOLT-4
[11] = molecular target: Tubulin (Sus scrofa, UniProt P02554+P02550); assay: Inhibition of pig brain tubulin polymerization by spectrophotometric analysis
[12] = system: A-431; assay: Cytotoxicity against human A431 cells by SRB assay; type: functional, cell-based
[13] = system: MCF7; assay: Cytotoxicity against human ER-positive MCF7 cells; type: functional, cell-based
[14] = system: MDA-MB-231; assay: Cytotoxicity against human triple negative MDA-MB-231 cells; type: functional, cell-based
[15] = system: MDA-MB-435; assay: Cytotoxicity against human MDA-MB-435 cells; type: functional, cell-based
[16] = system: MDA-MB-468; assay: Cytotoxicity against human triple negative MDA-MB-468 cells; type: functional, cell-based
[17] = system: HUVEC; assay: Cytotoxicity against HUVEC; type: cell-based; settings: Homo sapiens
[18] = system: MCF7; assay: Cytotoxicity against human taxoid-resistant MCF7 cells; type: functional, cell-based
[19] = system: 4T1; assay: Cytotoxicity against mouse triple negative 4T1 cells; type: functional, cell-based
[20] = system: 4T1; assay: Antitumor activity against luciferase/GFP-tagged mouse 4T1 cells allografted in BALBc/J mouse assessed as reduction in primary tumor growth at 50 mg/kg twice weekly starting at day 7 and continuing to day 32; type: functional, organism-based; design: dose 50 mg/kg
Outline: (§1)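 750 4T1-Luc2/GFP cells (>98% GFP+) in PBS/1 mM EDTA implanted into fat pad #4 of 8 wk female BALB/c mice. MTD doses given twice weekly (docetaxel weekly), day 7 to day 32; DMSO/solutol-15/D5W vehicle. Calipers, ellipsoid volume; weights before each dose; 7-10 mice per group; lungs imaged fresh by fluorescence at day 33.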

[21] = molecular target: Tubulin (Sus scrofa) (UniProt P02554+P02550); settings: 5 uM
[22] = system: HeLa; assay: Cell cycle arrest in human HeLa cells assessed as effect on accumulation at G1 phase at 40 to 50 nM after 18 hrs by flow cytometric analysis; type: functional, cell-based
Outline: (§2)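 HeLa cells allowed to adhere 24 h, then drug-treated (18 h per legend; harvest stated 24 h in methods). Stained with Krishan's reagent; DNA content measured by flow cytometry.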

[23] = system: MDA-MB-435; assay: Antitumor activity against human MDA-MB-435 cells […] assessed as decrease in tumor vascular density at 50 mg/kg by CD31/PECAM-1 immunohistochemical staining; type: functional, organism-based; design: dose 50 mg/kg
[24] = system: HeLa; assay: Cell cycle arrest in human HeLa cells assessed as accumulation at G2/M phase after 18 hrs by flow cytometric analysis; type: functional, cell-based; outline: as §2
[25] = system: MDA-MB-435; assay: Antitumor activity against human MDA-MB-435 cells […] assessed as decrease in tumor growth at 50 mg/kg relative to untreated control; type: functional, organism-based; design: dose 50 mg/kg
[26] = system: HeLa; assay: Cell cycle arrest in human HeLa cells assessed as accumulation at G2/M phase at 40 to 50 nM after 18 hrs by flow cytometric analysis; type: functional, cell-based; outline: as §2
[27] = system: 4T1; assay: Antitumor activity against luciferase/GFP-tagged mouse 4T1 cells allografted in BALBc/J mouse assessed as reduction in number of lung metastases at 50 mg/kg twice weekly starting at day 7 and continuing to day 32; type: functional, organism-based; design: dose 50 mg/kg; outline: as §1
[28] = system: MDA-MB-435 (Homo sapiens); assay: Induction of apoptosis in human MDA-MB-435 cells assessed as PARP cleavage at 75 nM after 18 hrs by Western blot analysis
[29] = system: 4T1; assay: Antitumor activity against luciferase/GFP-tagged mouse 4T1 cells allografted in BALBc/J mouse assessed as reduction in tumor size at 50 mg/kg twice weekly starting at day 7 and continuing to day 32; type: functional, organism-based; design: dose 50 mg/kg; outline: as §1
[30] = system: MDA-MB-435 (Homo sapiens); assay: Induction of apoptosis in human MDA-MB-435 cells assessed as PARP cleavage at 75 nM after 18 to 36 hrs by Western blot analysis
[31] = system: Mus musculus; assay: Toxicity in luciferase/GFP-tagged mouse 4T1 cells allografted in BALBc/J mouse assessed as body weight loss at 50 mg/kg twice weekly starting at day 7 and continuing to day 32; type: organism-based; design: dose 50 mg/kg; settings: in vivo; outline: as §1
[32] = system: Mus musculus; assay: Toxicity in human MDA-MB-435 cells […] assessed as increase in body weight at 50 mg/kg; type: organism-based; design: dose 50 mg/kg; settings: in vivo
[33] = in vivo; settings: BALBc/J, mouse
[34] = system: 4T1; assay: Antitumor activity against luciferase/GFP-tagged mouse 4T1 cells allografted in BALBc/J mouse assessed as reduction in primary tumor growth at 35 mg/kg twice weekly starting at day 7 and continuing to day 32; type: functional, organism-based; design: dose 35 mg/kg; outline: as §1

Chain of Vascular endothelial growth factor receptor 2 (P35968 whole entry): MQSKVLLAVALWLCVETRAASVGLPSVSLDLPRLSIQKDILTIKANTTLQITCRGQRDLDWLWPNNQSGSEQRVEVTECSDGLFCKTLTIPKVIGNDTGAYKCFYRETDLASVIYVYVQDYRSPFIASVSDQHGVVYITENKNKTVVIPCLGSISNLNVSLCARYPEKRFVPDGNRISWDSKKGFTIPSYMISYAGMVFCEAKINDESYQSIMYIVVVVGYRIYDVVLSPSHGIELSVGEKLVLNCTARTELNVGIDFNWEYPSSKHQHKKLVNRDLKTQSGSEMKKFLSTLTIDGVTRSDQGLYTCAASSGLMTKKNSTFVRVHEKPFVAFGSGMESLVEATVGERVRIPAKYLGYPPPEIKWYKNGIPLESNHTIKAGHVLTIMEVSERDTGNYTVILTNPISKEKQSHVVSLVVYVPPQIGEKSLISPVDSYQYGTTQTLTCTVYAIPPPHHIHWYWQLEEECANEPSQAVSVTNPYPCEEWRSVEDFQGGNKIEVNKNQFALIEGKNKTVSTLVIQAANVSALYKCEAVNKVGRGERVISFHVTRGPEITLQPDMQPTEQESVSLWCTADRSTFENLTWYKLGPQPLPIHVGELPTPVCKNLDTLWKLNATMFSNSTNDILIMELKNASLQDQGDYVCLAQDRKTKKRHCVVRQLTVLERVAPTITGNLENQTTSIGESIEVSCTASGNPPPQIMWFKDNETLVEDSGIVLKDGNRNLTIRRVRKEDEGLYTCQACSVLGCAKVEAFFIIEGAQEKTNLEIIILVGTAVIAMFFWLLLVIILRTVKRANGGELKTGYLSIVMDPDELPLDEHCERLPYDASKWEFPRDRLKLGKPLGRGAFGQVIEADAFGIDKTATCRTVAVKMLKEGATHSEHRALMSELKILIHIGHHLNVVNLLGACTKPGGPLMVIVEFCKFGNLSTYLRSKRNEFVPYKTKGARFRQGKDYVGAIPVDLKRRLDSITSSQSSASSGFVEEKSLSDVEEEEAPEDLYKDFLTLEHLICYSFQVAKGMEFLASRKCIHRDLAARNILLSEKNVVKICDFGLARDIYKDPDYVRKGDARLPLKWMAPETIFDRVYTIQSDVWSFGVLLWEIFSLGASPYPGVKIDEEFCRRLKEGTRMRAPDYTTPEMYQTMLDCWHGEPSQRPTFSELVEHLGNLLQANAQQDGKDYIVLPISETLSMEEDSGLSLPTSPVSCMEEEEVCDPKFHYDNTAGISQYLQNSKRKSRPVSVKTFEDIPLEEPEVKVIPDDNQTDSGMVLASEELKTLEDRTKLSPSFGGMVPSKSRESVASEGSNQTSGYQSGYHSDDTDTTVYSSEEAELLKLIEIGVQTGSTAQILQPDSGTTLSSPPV
Chain of Epidermal growth factor receptor (P00533 whole entry): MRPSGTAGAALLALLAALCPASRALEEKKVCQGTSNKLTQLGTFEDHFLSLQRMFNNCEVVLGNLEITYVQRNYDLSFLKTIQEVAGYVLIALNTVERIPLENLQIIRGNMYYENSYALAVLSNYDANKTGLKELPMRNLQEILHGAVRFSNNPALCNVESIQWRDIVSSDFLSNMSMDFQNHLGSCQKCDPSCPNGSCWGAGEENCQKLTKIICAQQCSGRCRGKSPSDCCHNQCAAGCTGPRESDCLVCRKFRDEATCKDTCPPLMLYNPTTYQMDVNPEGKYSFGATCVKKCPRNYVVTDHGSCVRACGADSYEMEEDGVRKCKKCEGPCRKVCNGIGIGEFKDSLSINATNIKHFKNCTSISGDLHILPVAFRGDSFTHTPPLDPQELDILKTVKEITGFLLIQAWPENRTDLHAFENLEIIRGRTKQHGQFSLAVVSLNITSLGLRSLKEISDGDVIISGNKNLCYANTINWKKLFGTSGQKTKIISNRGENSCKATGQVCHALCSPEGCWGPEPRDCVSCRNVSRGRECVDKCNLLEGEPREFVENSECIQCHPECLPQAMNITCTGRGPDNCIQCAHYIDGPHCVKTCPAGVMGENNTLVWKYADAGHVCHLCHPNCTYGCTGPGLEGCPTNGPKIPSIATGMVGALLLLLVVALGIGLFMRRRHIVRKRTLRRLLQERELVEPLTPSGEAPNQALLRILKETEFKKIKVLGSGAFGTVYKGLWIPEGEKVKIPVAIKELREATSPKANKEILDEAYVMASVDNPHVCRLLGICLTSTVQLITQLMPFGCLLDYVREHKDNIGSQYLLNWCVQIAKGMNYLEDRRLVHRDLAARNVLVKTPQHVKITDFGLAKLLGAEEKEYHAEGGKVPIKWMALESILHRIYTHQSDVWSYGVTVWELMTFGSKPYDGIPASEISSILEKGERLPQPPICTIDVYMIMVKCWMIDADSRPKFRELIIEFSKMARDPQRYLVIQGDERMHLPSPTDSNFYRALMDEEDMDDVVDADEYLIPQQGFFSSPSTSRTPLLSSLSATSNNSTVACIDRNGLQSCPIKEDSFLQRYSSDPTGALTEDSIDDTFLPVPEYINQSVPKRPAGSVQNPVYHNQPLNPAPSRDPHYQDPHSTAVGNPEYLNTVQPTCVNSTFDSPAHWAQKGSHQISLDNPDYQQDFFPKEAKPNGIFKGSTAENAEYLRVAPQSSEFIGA
Chain of Platelet-derived growth factor receptor beta (P09619 whole entry): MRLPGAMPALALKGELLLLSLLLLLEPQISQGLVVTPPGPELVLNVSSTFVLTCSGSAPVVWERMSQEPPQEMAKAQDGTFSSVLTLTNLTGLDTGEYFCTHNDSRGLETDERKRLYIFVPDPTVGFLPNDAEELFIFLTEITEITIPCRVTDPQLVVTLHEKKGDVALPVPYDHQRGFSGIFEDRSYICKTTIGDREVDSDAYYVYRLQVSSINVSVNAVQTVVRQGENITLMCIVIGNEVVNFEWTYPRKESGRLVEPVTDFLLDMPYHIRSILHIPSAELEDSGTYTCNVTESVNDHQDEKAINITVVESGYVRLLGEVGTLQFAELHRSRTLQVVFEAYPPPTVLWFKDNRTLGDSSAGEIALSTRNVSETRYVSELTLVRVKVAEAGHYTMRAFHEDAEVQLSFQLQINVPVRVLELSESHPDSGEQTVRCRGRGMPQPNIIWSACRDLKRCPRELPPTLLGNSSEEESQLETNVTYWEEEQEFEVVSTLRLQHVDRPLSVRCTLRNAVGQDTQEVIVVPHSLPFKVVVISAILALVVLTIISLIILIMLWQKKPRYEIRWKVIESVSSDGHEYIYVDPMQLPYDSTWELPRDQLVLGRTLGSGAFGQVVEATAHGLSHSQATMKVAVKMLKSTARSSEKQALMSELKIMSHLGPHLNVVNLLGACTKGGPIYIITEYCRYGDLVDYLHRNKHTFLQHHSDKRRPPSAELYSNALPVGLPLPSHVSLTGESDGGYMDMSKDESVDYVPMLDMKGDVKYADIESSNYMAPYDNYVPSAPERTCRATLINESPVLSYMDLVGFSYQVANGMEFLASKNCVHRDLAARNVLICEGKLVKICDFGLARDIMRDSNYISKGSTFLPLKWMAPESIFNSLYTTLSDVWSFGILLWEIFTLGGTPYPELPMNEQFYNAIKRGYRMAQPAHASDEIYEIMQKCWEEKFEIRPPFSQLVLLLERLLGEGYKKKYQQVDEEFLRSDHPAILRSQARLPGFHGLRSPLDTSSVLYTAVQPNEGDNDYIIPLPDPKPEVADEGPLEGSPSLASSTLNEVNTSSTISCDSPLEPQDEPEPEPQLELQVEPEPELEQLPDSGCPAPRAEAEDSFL
Chain of Tubulin (Sus scrofa) (P02550 whole entry, looked up): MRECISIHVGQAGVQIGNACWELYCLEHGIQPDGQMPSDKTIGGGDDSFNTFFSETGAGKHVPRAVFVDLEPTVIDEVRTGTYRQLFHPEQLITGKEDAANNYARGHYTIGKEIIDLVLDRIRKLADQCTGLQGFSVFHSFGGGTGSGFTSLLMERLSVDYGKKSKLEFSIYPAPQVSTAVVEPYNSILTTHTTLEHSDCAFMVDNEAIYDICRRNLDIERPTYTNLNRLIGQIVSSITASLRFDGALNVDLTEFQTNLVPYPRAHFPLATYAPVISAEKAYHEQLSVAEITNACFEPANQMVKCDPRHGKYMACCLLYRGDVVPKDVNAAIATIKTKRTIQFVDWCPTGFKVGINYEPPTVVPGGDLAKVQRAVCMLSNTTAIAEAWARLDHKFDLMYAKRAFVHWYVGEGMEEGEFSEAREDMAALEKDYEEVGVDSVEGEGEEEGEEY
Chain of Tubulin (Sus scrofa) (P02554 whole entry, looked up): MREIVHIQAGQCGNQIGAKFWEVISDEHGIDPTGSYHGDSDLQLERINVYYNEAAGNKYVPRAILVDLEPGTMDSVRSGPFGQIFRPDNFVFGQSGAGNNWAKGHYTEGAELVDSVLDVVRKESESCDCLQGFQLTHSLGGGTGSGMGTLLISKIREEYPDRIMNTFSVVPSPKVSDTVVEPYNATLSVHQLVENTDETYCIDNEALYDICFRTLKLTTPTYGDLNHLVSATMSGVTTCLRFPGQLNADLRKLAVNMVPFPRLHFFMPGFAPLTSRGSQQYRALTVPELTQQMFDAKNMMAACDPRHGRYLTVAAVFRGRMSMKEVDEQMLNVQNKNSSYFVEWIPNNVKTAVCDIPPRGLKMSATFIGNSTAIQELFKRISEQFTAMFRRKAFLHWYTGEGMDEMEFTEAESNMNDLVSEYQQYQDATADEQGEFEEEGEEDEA

CCCCN(c1ccc(OC)cc1)c1nc(C)nc2oc(C)cc12
IC50 [1]: > 10000 nM
IC50 [2]: 32600 nM
IC50 [3]: 56.5 nM
IC50 [4]: > 10000 nM
IC50 [5]: 34.4 nM
IC50 [6]: > 10000 nM
IC50 [7]: > 10000 nM
IC50 [8]: 340 nM
IC50 [9]: > 10000 nM

COc1ccc(N(C)c2nc(C)nc3oc(C)cc23)cc1 [listing 1 of 2 here]
GI50 [10]: 67.9 nM
IC50 [11]: 1900 nM

COc1cccc2c1C(=O)c1c(O)c3c(c(O)c1C2=O)C[C@@](O)(C(=O)CO)C[C@@H]3O[C@H]1C[C@H](N)[C@H](O)[C@H](C)O1 [DOXORUBICIN]
IC50 [12]: 1.35 nM

CCCN(c1ccc(OC)cc1)c1nc(C)nc2oc(C)cc12
IC50 [1]: 1240 nM
IC50 [2]: 16700 nM
IC50 [3]: 29.9 nM
IC50 [4]: 1600 nM
IC50 [5]: 8.5 nM
IC50 [6]: 3400 nM
IC50 [7]: 1500 nM
IC50 [9]: 1400 nM

CCN(c1ccc(OC)cc1)c1nc(C)nc2oc(C)cc12
IC50 [1]: 167 nM
IC50 [2]: 19200 nM
IC50 [3]: 27.1 nM
IC50 [4]: 228 nM
IC50 [5]: 10.6 nM
IC50 [6]: 270 nM
IC50 [7]: 206 nM
IC50 [8]: 70.7 nM
IC50 [9]: 137 nM

Cc1nc(Nc2ccc(C(F)(F)F)cc2)c2cc(C)oc2n1
IC50 [3]: 66.1 nM
IC50 [5]: 66.2 nM
IC50 [8]: 122 nM

Cc1nc(Nc2ccc(Cl)cc2)c2cc(C)oc2n1
IC50 [5]: 70.2 nM
IC50 [8]: 102 nM

C#Cc1cccc(Nc2nc(C)nc3oc(C)cc23)c1
IC50 [2]: 18200 nM
IC50 [3]: 16.2 nM
IC50 [5]: 76.3 nM
IC50 [8]: 30 nM

CCN(CC)CCNC(=O)c1c(C)[nH]c(/C=C2\C(=O)Nc3ccc(F)cc32)c1C [SUNITINIB]
IC50 [13]: 27.1 nM
IC50 [14]: 22.3 nM
IC50 [15]: 9.7 nM
IC50 [16]: 6.1 nM
IC50 [17]: 11.8 nM
IC50 [18]: 29.3 nM
IC50 [19]: 16 nM

COc1ccc(N(c2nc(C)nc3oc(C)cc23)C(C)C)cc1
IC50 [1]: 2900 nM
IC50 [2]: 18900 nM
IC50 [3]: 23.1 nM
IC50 [4]: 3800 nM
IC50 [5]: 15.6 nM
IC50 [6]: 7400 nM
IC50 [7]: 4070 nM
IC50 [8]: 84.4 nM
IC50 [9]: 3000 nM

COc1ccc(N(C)c2nc(C)nc3oc(C)cc23)cc1 [listing 2 of 2 here]
inhibition [20]: Active
inhibition [21]: 86%
Activity [22]: inactive
Activity [23]: Active
inhibition [24]: Dose-dependent effect
inhibition [25]: Active
Activity [26]: Active
inhibition [27]: Active
Activity [28]: Active
inhibition [29]: Active
Activity [30]: Active

COc1ccc(N(C)c2nc(C)nc3oc(C)cc23)cc1.Cl
Activity [31]: Non-toxic
IC50 [1]: 40.6 nM
IC50 [13]: 138 nM
IC50 [14]: 148 nM
IC50 [16]: 7.1 nM
IC50 [17]: 172 nM
Activity [32]: Non-toxic
IC50 [18]: 130 nM
IC50 [7]: 44.7 nM
IC50 [19]: 97.9 nM
MTD [33]: 50 mg/kg
IC50 [9]: 47 nM

Cc1nc(Nc2ccccc2)c2cc(C)oc2n1
IC50 [8]: 113 nM

Cc1nc(Nc2cccc3ccccc23)c2cc(C)oc2n1
IC50 [5]: 32.2 nM
IC50 [8]: 145 nM

CC(=O)O[C@H]1C(=O)[C@@]2(C)[C@H]([C@H](OC(=O)c3ccccc3)[C@]3(O)C[C@H](OC(=O)[C@H](O)[C@@H](NC(=O)c4ccccc4)c4ccccc4)C(C)=C1C3(C)C)[C@]1(OC(C)=O)CO[C@@H]1C[C@@H]2O [PACLITAXEL]
IC50 [9]: 1.93 nM

CS(=O)(=O)CCNCc1ccc(-c2ccc3ncnc(Nc4ccc(OCc5cccc(F)c5)c(Cl)c4)c3c2)o1 [LAPATINIB]
IC50 [13]: 64.9 nM
IC50 [14]: 20 nM
IC50 [15]: 29.7 nM
IC50 [16]: 83.2 nM
IC50 [19]: 10.4 nM

CC(=O)O[C@@]12CO[C@@H]1C[C@H](O)[C@@]1(C)C(=O)[C@H](O)C3=C(C)[C@@H](OC(=O)[C@H](O)[C@@H](NC(=O)OC(C)(C)C)c4ccccc4)C[C@@](O)([C@@H](OC(=O)c4ccccc4)[C@H]21)C3(C)C.O.O.O [DOCETAXEL]
IC50 [13]: 59.3 nM
IC50 [14]: 16 nM
IC50 [15]: 2.7 nM
IC50 [16]: 69.1 nM
IC50 [17]: 56.7 nM
IC50 [18]: > 1000 nM
inhibition [34]: Active
IC50 [19]: 63.4 nM
MTD [33]: 35 mg/kg

Cc1nc(Nc2cccc3[nH]ccc23)c2cc(C)oc2n1
IC50 [2]: 22600 nM
IC50 [3]: 28.3 nM
IC50 [5]: 102 nM
IC50 [8]: 90.2 nM

Cc1nc(Nc2ccc(F)c(Cl)c2)c2cc(C)oc2n1
IC50 [5]: 58.2 nM
IC50 [8]: 30.2 nM

COc1ccc(Nc2nc(C)nc3oc(C)cc23)cc1
IC50 [3]: 63.5 nM
IC50 [5]: 43.1 nM
IC50 [8]: 42.2 nM

— ChEMBL document CHEMBL3297731, “The design and discovery of water soluble 4-substituted-2,6-dimethylfuro[2,3-d]pyrimidines as multitargeted receptor tyrosine kinase inhibitors and microtubule targeting antitumor agents” (Bioorg Med Chem, 2014)
